Assay outcomes: PubChem, several laboratories
Rows were chosen to be rich in hits. Some 2.2% of all compounds tested hit in one or more screens of this group.
PglD inh = inhibitors of Campylobacter jejuni PglD acetyltransferase; purified PglD enzyme, DTNB colorimetric CoA detection; inhibition, % at 12.5 µM; 360,000 compounds, 0.098% hits; in the data active = inhibition above about 16%, passing the limit was not always enough
Ecoli rRNA inh = inhibits bacterial ribosomal RNA function over humanized ribosomes. E. coli WT GFP vs humanized-ribosome RFP mutants, fluorescence, 24 h; hits give low values; DMSO median 0, no signal -100. GFP signal change (wild-type ribosome), % (test concentration not listed). 350,000 compounds, 1.6% hits. AID 720706;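 active = significant combined selectivity score with lowered wild-type GFP, culture density cut under 30%, mutant RFP and density less affected; inactive = any of these conditions unmet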
Cneo AK release = Cryptococcus neoformans lysis via adenylate kinase release; C. neoformans lysis, adenylate kinase release luminescence, 4 h; normalised: neutral wells 0, clomiphene wells 100; lysis activity, % at 15 µM; 360,000 compounds, 0.2% hits; AID 651654;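 active = mean lysis activity across replicates of at least 80%, whatever share of replicates individually reach that level; inactive = mean lysis activity below 80%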
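Assay system: Cryptococcus neoformans yeast cells / Dosing: single-point compound dose / Timing: 4 h at 37 °C static, read 1 h later / Measured by: luminescence of released adenylate kinase using an AK detection reagent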
Mot1-301 SUMO = blocks SUMOylation pathway, rescuing yeast Mot1-301 growth | 320,000 compounds, 1% hits | growth rescue, % at 18.8 µM | S. cerevisiae Mot1-301 growth rescue, ATP luminescence, 38.5C; percent above DMSO median, 100 means doubled;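 active = every valid replicate shows activation above 250% relative to neutral control wells; inactive = the rest, any valid replicate at or below 250%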;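 also: OY570 slx delta 5 strain wells were the positive control but not used for scaling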
Yeast superoxide = yeast age-related superoxide inhibition as caloric restriction mimetic. S. cerevisiae aged cells, superoxide DHE fluorescence; hits give low values. superoxide response (% of plate mean), % at 10 µM. 330,000 compounds, 0.18% hits;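 active = superoxide response under a set limit, about three screen SD below normal, cut at about 65% in these data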;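 also: yeast aged for seven days with compound at 30 °C before DHE staining; 100% = average MFI of all compound-treated wells on the plate with controls excluded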
* hit, by the source's call; . = no result shown.

SMILES | PglD inh | Ecoli rRNA inh | Cneo AK release | Mot1-301 SUMO | Yeast superoxide
O=C(COC(=O)CCCc1nc2ccccc2s1)NC(=O)NCc1ccco1 | 0 | -19* | -2 | -5 | 102
C[C@H](CO)N1C[C@H](C)[C@@H](CN(C)C(=O)Nc2ccc(F)cc2)Oc2cc(-c3ccc(F)cc3)ccc2S1(=O)=O | . | 0 | . | . | .
CC(=O)Nc1ccc(S(=O)(=O)N2c3ccc(F)cc3CCC2C)cc1 (stereo not given) | 1 | -35 | 0 | -12 | 120
COc1ccc(NC(=O)Nc2ccc3c(c2)[C@@H]2C[C@@H](CC(=O)N(C)C)O[C@@H](CO)[C@@H]2O3)cc1 | -3 | -2 | 5 | . | .
O=C(C[C@@H]1CC[C@H]2[C@@H](COC[C@@H](O)CN2Cc2cccc(F)c2)O1)NCc1ccncc1 | -5 | 1 | 2 | . | .
O=C(CCl)Nc1cccc(Oc2ccccc2)c1 | -5 | -26* | 2 | 69 | 120
O=C(COC(=O)c1ccc([N+](=O)[O-])o1)Nc1cccc(S(=O)(=O)N2CCCCC2)c1 | 4 | 2 | 0 | 3 | 112
CC1=C(C(=O)OC2CCCC2)C(c2coc3ccccc3c2=O)C2=C(CC(C)(C)CC2=O)N1 (stereo not given) | 7 | -22* | -1 | -55 | 99
CC(C)CC#Cc1cnc2c(c1)C(=O)N([C@@H](C)CO)C[C@@H](C)[C@@H](CN(C)C(=O)c1cccc(F)c1)O2 | 2 | 1 | 101* | . | .
C[C@H]1CN([C@@H](C)CO)S(=O)(=O)c2ccc(C#CC3CC3)cc2O[C@@H]1CN(C)C(=O)CC1CC1 | 6 | 1 | -2 | . | .
CCOC(=O)c1sc(NC(=O)C2CCCCC2)nc1C | . | -30* | . | 9 | 111
O=C(CNC(=O)C(c1ccccc1)c1ccccc1)N/N=C/c1ccc(O)c([N+](=O)[O-])c1 | 2 | -20* | -1 | -10 | 106
O=C(CNC(=S)N(Cc1ccccc1)Cc1ccccc1F)NCc1ccccc1 | . | -29 | . | 5 | 81
COc1ccc(/C=C(\NC(=O)c2ccccc2)C(=O)NC2CCS(=O)(=O)C2)cc1 (stereo not given) | 7 | 18 | 2 | 269* | 91
Cn1nc(-c2ccccc2)cc1NC(=O)Nc1ccc(F)cc1 | . | -40* | . | -4 | 102
NC(=S)N/N=C/c1ccccc1O | 1 | -1 | -3 | -6 | 99
C[C@@H]1CCCCO[C@@H](CN(C)C(=O)C2CCCCC2)[C@H](C)CN([C@@H](C)CO)C(=O)c2cc(NC(=O)Nc3ccccc3)ccc2O1 | 0 | 2 | -2 | . | .
C=CCCN(CC#C[C@H]1Oc2ccccc2S(=O)(=O)N2CCC[C@@H]12)S(=O)(=O)c1ccc(C)cc1 | 0 | . | 8 | . | .
O=C(Nc1ccccc1C(=O)OCC(=O)N1CCc2ccccc2C1)c1ccco1 | 3 | . | -2 | 356* | 101
C=C(C)Cn1c(=O)c2c(nc3n2CCCN3Cc2ccccc2)n(C)c1=O | 2 | -28* | -2 | -3 | 79
COc1ccc2c3c(n(C)c2c1)[C@H](CO)N(C(=O)Nc1ccc(F)cc1)CC31CCN(C(=O)NC2CCCC2)CC1 | . | -1 | . | . | .
O=C(NC1CC1)C1=C[C@@H](c2ccc(Br)cc2)C[C@@H](OCCCCO)O1 | -1 | -19* | -2 | -9 | .
Cc1ccc2c(C)c(C(=O)N(C)C(C)c3ccon3)oc2c1C (stereo not given) | -9 | -14 | 0 | -6 | 95
Cc1c(C(=O)NCCSCc2cccc(C(F)(F)F)c2)cnn1-c1ccc(F)cc1 | 1 | -37* | 6 | -2 | 93
Cc1noc(NS(=O)(=O)c2ccc(NC(=O)CSc3nc4c(cc3C#N)CCCC4)cc2)c1C | 2 | -25* | -2 | -18 | 112
SMILES | PglD inh | Ecoli rRNA inh | Cneo AK release | Mot1-301 SUMO | Yeast superoxide
C[C@@H]1CN([C@H](C)CO)C(=O)c2c(c3ccccc3n2C)-c2ccccc2CO[C@H]1CN(C)C(=O)C1CC1 | 1 | 0 | 50 | . | .
C#CCOCCOCCOCCNc1nc(N2CCN(C(=O)CCCCCCCCCCNC(=O)[C@H]([C@@H](C)CC)n3cc(CCCCN=C(N)N)nn3)CC2)nc(N2CCN(C(=O)CCCCCCCCCCNC(=O)[C@@H]([C@H](C)O)n3cc(C)nn3)CC2)n1 | 0 | -40* | 0 | 123 | 93
CCOC(=O)N/N=C/c1ccccc1OCc1ccc(Cl)cc1 | . | -25* | . | 7 | 91
CC(C)Cc1ccc(C(C)C(N)=Nc2ccc(O)cc2)cc1 (stereo not given) | 3 | -44* | 11 | 13 | 89
O=C(C[n+]1cc(-c2ccccc2)n2c1CCC2)Nc1nc(-c2ccccc2)cs1 | 6 | . | 0 | 21 | 108
O=C(NNC(=O)c1ccc([N+](=O)[O-])o1)c1ccccc1 | . | . | . | 5 | 130
C[C@H]1CN([C@@H](C)CO)C(=O)c2cc(NC(=O)CCC(F)(F)F)ccc2O[C@@H]1CN(C)CC1CC1 | -2 | 3 | 1 | . | .
COC(=O)Nc1cc(C(=O)c2ccc(Cl)cc2Cl)c[nH]1 | 5 | -47* | 1 | 0 | 92
C[C@H](CO)N1C[C@H](C)[C@H](CN(C)S(=O)(=O)c2ccc(F)cc2)OCCCC[C@H](C)Oc2ccc(NS(C)(=O)=O)cc2C1=O | 1 | -6 | 1 | . | .
CCCNC(=O)Nc1ccc2c(c1)C(=O)N(C)C[C@@H](OC)[C@H](C)CN(C(=O)CC)[C@@H](C)CO2 | -1 | 1 | 1 | . | .
COc1ccc(S(=O)(=O)N2c3ccc(F)cc3CCC2C)cc1 (stereo not given) | 8 | -28* | -7 | 16 | 101
NC(=O)c1cc(C(=O)c2ccccc2Cl)c[nH]1 | . | -5 | . | 11 | 107
COc1ccc(C2c3ccsc3CCN2C(=O)C(C)(C)C)cc1 (stereo not given) | . | -47* | . | 15 | 86
CC(=O)N1[C@H](CN(C(=O)c2ccccc2)C(C)C)[C@H](c2ccccc2)[C@@H]1CO | 2 | 1 | -2 | . | .
C[C@@H]1CCCCO[C@H](CN(C)S(=O)(=O)c2ccccc2)[C@@H](C)CN([C@@H](C)CO)C(=O)c2cc(NC(=O)c3ccccc3)ccc2O1 | 5 | 2 | 57 | . | .
CCC1=NN(C(=O)C(=O)Nc2ccc(OC)cc2)C(O)(C(F)(F)F)C1 (stereo not given) | 1 | -23* | 4 | -2 | 86
CSc1cccc(CN2CCC(CO)(Cc3ccccc3)CC2)c1 | . | 9 | . | 459* | 100
